Experimental findings from ChEMBL document CHEMBL1147132, “Structure-activity relationship studies of gonadotropin-releasing hormone antagonists containing S-aryl/alkyl norcysteines and their oxidized derivatives” (J Med Chem, 2007) are described below.

In data set [1] the target is T1, Gonadotropin-releasing hormone receptor (Homo sapiens, UniProt P30968).
T1 sequence (P30968 whole entry): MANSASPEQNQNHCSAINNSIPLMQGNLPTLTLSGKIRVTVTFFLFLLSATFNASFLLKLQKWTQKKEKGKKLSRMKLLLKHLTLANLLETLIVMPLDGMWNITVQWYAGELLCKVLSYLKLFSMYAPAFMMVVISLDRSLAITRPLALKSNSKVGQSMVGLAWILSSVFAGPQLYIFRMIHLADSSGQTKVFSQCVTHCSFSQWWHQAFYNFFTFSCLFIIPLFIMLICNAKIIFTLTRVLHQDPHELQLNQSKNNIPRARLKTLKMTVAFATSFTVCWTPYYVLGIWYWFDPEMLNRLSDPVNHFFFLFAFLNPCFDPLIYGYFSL
As to the kind of experiment: Antagonist activity at human GnRHR expressed in HEK293 cells assessed as inhibition of GnRH-induced luciferase response by reporter gene assay. The format is functional, cell-based. Put shortly:
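HEK293 cells stably expressing cloned human GnRHR and an LH alpha-subunit-promoter luciferase reporter, plated overnight. Compound in 1% DMSO was added 10 min before GnRH (1 nM final), then ≥5 h at 37 °C, 5% CO2, then luminescence. 11 half-log concentrations in duplicate. IC50 from four-parameter logistic fit, reported as geometric mean of ≥2 experiments.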
On the technique in general: A reporter such as luciferase makes a cellular process visible.

In data set [2] the target is T2, Gonadotropin-releasing hormone receptor (Rattus norvegicus, UniProt P30969).
T2 sequence (P30969 whole entry): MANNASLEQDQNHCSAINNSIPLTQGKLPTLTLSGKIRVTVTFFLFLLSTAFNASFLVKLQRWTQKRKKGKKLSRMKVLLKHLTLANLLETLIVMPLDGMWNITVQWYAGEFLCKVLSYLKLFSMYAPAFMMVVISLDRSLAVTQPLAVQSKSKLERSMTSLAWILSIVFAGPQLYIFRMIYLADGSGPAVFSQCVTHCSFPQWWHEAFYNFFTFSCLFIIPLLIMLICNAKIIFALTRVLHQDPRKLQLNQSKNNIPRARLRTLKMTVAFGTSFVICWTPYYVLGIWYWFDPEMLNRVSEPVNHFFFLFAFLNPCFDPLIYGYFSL
As to the kind of experiment: Antagonist activity at rat GnRHR expressed in HEK293 cells assessed as inhibition of GnRH-induced luciferase response by reporter gene assay. The format is functional, cell-based. In a few lines: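 Rat GnRHR stably expressed in HEK293 cells, transiently transfected with an NFAT-responsive luciferase reporter, plated after 16 h and assayed next day. Compound in 1% DMSO was given 10 min before 1 nM GnRH (final), ≥5 h at 37 °C, then luminescence. Duplicates at 11 half-log concentrations. IC50 by four-parameter logistic fit, geometric mean of ≥2 experiments.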

The nature of data set [3]: Ratio of IC50 for rat GnRHR to IC50 for human GnRHR in HEK293 cells. The format is functional.
For data set [4], the target named is T3, Gonadotropin-releasing hormone receptor (Homo sapiens) (UniProt P30968).
T3 sequence (whole entry): T1 sequence (P30968 whole entry)
Kind of data set: Antagonist activity at human GnRHR expressed in COS7 cells assessed as inhibition of GnRH-stimulated inositol phosphate production after 2 hrs. The following applies: COS-7, filed as antagonist. It counts as functional, cell-based. In a few lines:
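COS-7 cells transiently transfected with WT hGnRH-R cDNA, labelled 18 h at 37 °C with 4 μCi/mL [3H]myo-inositol in inositol-free DMEM. Cells were washed in medium with 5 mM LiCl, then co-incubated 2 h at 37 °C with 10−8 M GnRH plus analogue at 10−8 to 10−5 M. IP was measured by Dowex anion-exchange and scintillation counting. Triplicate, repeated three or more times.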

A short description of data set [5]: Solubility in 5% mannitol. The format is physicochemical.
Data set [6] concerns Rattus norvegicus. As to the kind of experiment: Inhibition of plasma testosterone levels in Sprague-Dawley rat at 19.6 uM, sc by enzyme-linked immunosorbent assay. The format is functional. Put shortly: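 Intact adult male Sprague-Dawley rats (275–310 g, 3 per group) received subcutaneous mini-pumps for seven days. Solutions were in 1:3 DMSO/water: 19.6 μM (~0.66 nM/day/kg), or 9.8 μM (~0.33 nM/day/kg). Sham-operated controls. Plasma was sampled on days 3–7 and testosterone measured by ELISA. Values are means of days 4–7.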

Molecules are shown by their SMILES. In brackets after ≈: the same amount, converted by molar mass.

What is called IC50 is the concentration that gives 50% inhibition. What is called solubility is the concentration that dissolves in the medium under given conditions.

`CS[C@H](NC(=O)[C@@H]1CCCN1C(=O)[C@H](CCCCNC(C)C)NC(=O)[C@H](CC(C)C)NC(=O)[C@@H](Cc1ccc(NC(C)=O)cc1)NC(=O)[C@H](Cc1ccc(NC(C)=O)cc1)NC(=O)[C@H](CO)NC(=O)[C@@H](Cc1cccnc1)NC(=O)[C@@H](Cc1ccc(Cl)cc1)NC(=O)[C@@H](Cc1ccc2ccccc2c1)NC(C)=O)C(N)=O`: the IC50 in data set [1] was 0.8 nM (antagonist); in data set [2], 1.7 nM (antagonist). The “Ratio IC50” value in data set [3] turned out to be 2.13. Also, in data set [4], the Activity result is “Antagonist”. The compound further gave a solubility in data set [5] of 50 mg/mL (≈ 31.9 mM). The Plasma testosterone level in data set [6] stood at 2.21 ng/mL.

As to `CC(=O)Nc1ccc(C[C@H](NC(=O)[C@H](CO)NC(=O)[C@@H](Cc2cccnc2)NC(=O)[C@@H](Cc2ccc(Cl)cc2)NC(=O)[C@@H](Cc2ccc3ccccc3c2)NC(C)=O)C(=O)N[C@H](Cc2ccc(NC(C)=O)cc2)C(=O)N[C@@H](CC(C)C)C(=O)N[C@@H](CCCCNC(C)C)C(=O)N2CCC[C@H]2C(=O)N[C@H](C)C(N)=O)cc1` [ACYLINE], the IC50 in data set [1] was 0.52 nM (antagonist); in data set [2], 1.5 nM (antagonist). In addition, in data set [3], the “Ratio IC50” value turned out to be 2.89. Moreover, the Activity entry in data set [4] was “Antagonist”. Besides, the solubility in data set [5] came out at 50 mg/mL (≈ 32.6 mM). The compound also registered a Plasma testosterone level in data set [6] of 0.69 ng/mL.

Take `CC(=O)Nc1ccc(C[C@H](NC(=O)[C@H](CO)NC(=O)[C@@H](Cc2cccnc2)NC(=O)[C@@H](Cc2ccc(Cl)cc2)NC(=O)[C@@H](Cc2ccc3ccccc3c2)NC(C)=O)C(=O)N[C@H](Cc2ccc(NC(C)=O)cc2)C(=O)N[C@@H](SC(C)C)C(=O)N[C@@H](CCCCNC(C)C)C(=O)N2CCC[C@H]2C(=O)N[C@H](C)C(N)=O)cc1`: the IC50 in data set [1] was 0.31 nM (antagonist); in data set [2], 2.5 nM (antagonist). In addition, the “Ratio IC50” value in data set [3] is recorded as 8.07. In data set [4], the Activity entry was “Antagonist”. In addition, the solubility in data set [5] came to 50 mg/mL (≈ 32.2 mM). In data set [6], this compound showed a Plasma testosterone level of 1.59 ng/mL.

Regarding `CS[C@H](NC(=O)[C@@H](Cc1cccnc1)NC(=O)[C@@H](Cc1ccc(Cl)cc1)NC(=O)[C@@H](Cc1ccc2ccccc2c1)NC(C)=O)C(=O)N[C@@H](Cc1ccc(NC(C)=O)cc1)C(=O)N[C@H](Cc1ccc(NC(C)=O)cc1)C(=O)N[C@@H](CC(C)C)C(=O)N[C@@H](CCCCNC(C)C)C(=O)N1CCC[C@H]1C(=O)N[C@H](C)C(N)=O`, the IC50 is 1.2 nM (antagonist) in data set [1] and 2.4 nM (antagonist) in data set [2]. Also, the “Ratio IC50” value in data set [3] amounted to 2. In data set [4], the Activity entry was “Antagonist”. This compound also returned a solubility in data set [5] of 50 mg/mL (≈ 32.3 mM). Also, the Plasma testosterone level in data set [6] is 1.99 ng/mL.

In the case of `CC(=O)Nc1ccc(C[C@H](NC(=O)[C@H](CO)NC(=O)[C@@H](Cc2cccnc2)NC(=O)[C@@H](Cc2ccc(Cl)cc2)NC(=O)[C@H](NC(C)=O)Sc2ccc3ccccc3c2)C(=O)N[C@H](Cc2ccc(NC(C)=O)cc2)C(=O)N[C@@H](CC(C)C)C(=O)N[C@@H](CCCCNC(C)C)C(=O)N2CCC[C@H]2C(=O)N[C@H](C)C(N)=O)cc1`, the IC50 is given as 0.73 nM (antagonist) in data set [1] and 4.4 nM (antagonist) in data set [2]. Also, in data set [3], the “Ratio IC50” value is on record as 6.03. Besides, the Activity result in data set [4] is “Antagonist”. In data set [5], this compound registered a solubility of 50 mg/mL (≈ 32.2 mM). In data set [6], this compound came in with a Plasma testosterone level of 1.03 ng/mL.
